Data: ChEMBL document CHEMBL3351691, “Steroidal alkaloids from the marine sponge Corticium niger that inhibit growth of human colon carcinoma cells” (2014)
Active and inactive are the calls of the source. No cut-off for these calls is given here.

Key:
[1] = test system: COLO 205; assay: Antiproliferative activity against human COLO205 cells assessed as growth inhibition after 48 hrs by XTT assay; type: functional, cell-based
How it was run: (§1)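 Cells were seeded into 384-well plates (COLO205 at […] cells/well, KM12 at 2.5×10^5 cells/well) and preincubated for 24 h. DMSO samples were diluted 1:25 in medium, then given five 2:1 serial dilutions and tested in duplicate (0.4% final DMSO). Exposure was 48 h at 37 °C. XTT was then added, and formazan was read after 4 h at 450 nm against a 650 nm reference.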

[2] = test system: HCT-15; assay: Antiproliferative activity against human HCT15 cells assessed as growth inhibition after 48 hrs by XTT assay; type: functional, cell-based
[3] = test system: SW-620; assay: Antiproliferative activity against human SW620 cells assessed as growth inhibition after 48 hrs by XTT assay; type: functional, cell-based
[4] = test system: HCC 2998; assay: Antiproliferative activity against human HCC2998 cells assessed as growth inhibition after 48 hrs by XTT assay; type: functional, cell-based
[5] = test system: HT-29; assay: Antiproliferative activity against human HT-29 cells assessed as growth inhibition after 48 hrs by XTT assay; type: functional, cell-based
[6] = test system: HCT-116; assay: Antiproliferative activity against human HCT116 cells assessed as growth inhibition after 48 hrs by XTT assay; type: functional, cell-based
[7] = test system: KM12; assay: Antiproliferative activity against human KM12 cells assessed as growth inhibition after 48 hrs by XTT assay; type: functional, cell-based; how it was run: as §1
[8] = Antiproliferative activity against human NCI60 cells assessed as growth inhibition after 48 hrs by XTT assay; type: functional; conditions: NCI60, 48 h

Row | SMILES | growth inhibition (GI) [1] | growth inhibition (GI) [2] | growth inhibition (GI) [3] | growth inhibition (GI) [4] | growth inhibition (GI) [5] | growth inhibition (GI) [6] | growth inhibition (GI) [7] | GI50 [8] [µM]
1 | CC(C)C1CCN(C)C1C[C@@H](C)[C@H]1CC[C@H]2C3=CC[C@H]4[C@H](N)C=CC[C@]4(C)[C@H]3CC[C@]12C (stereo partly drawn) | Active | Active | Active | Active | Active | Active | Active | –
2 | CC(C)=C1CCNC1C[C@@H](C)[C@H]1CC[C@H]2C3=CC[C@H]4C[C@H](N)CC[C@]4(C)[C@H]3CC[C@]12C (stereo partly drawn) | Active | Active | Active | Active | Active | Active | Active | 11.5
3 | CC(=O)O[C@H]1[C@H](N)CC[C@]2(C)[C@H]3CC[C@]4(C)[C@@H]([C@H](C)CC5NCCC5=C(C)C)CC[C@H]4C3=CC[C@@H]12 (stereo partly drawn) | Active | Active | Active | Active | Active | Active | Active | 2.4
